Experimental data: ChEMBL document CHEMBL1781995, “Acenaphtho[1,2-b]pyrrole-based selective fibroblast growth factor receptors 1 (FGFR1) inhibitors: design, synthesis, and biological activity” (J Med Chem, 2011)
pIC50: −log10 of the molar value. Calls of active or inactive are those of the source. The rule behind the calls is not given here.

Assays:
BXPC-3 = assay: Antiproliferative activity against human BxPC3 cells expressing FGFR after 72 hrs by SRB assay; type: functional, cell-based; details: BXPC-3, 72 h
In short: (§1)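 Cells seeded and grown 24 h, then exposed to increasing compound concentrations for 72 h without medium change. Fixed with cold 10% TCA 1 h at 4 °C, stained 15 min with 4 mg/mL SRB in 1% acetic acid, rinsed, dye dissolved in 10 mM Tris base, A515 read. Inhibition = (1 − A515treated/A515control)×100; IC50 by Logit method from at least three independent tests.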

WI-38 = assay: Antiproliferative activity against human WI38 cells expressing FGFR after 72 hrs by SRB assay; type: cell-based; details: WI-38, 72 h; in short: as §1
[1] = target: T1, Fibroblast growth factor receptor 1 (Homo sapiens, UniProt P11362); assay: Inhibition of FGFR1 using poly(Glu-Tyr)4:1 as substrate after 60 mins by ELISA
Target sequence in this assay (P11362 whole entry): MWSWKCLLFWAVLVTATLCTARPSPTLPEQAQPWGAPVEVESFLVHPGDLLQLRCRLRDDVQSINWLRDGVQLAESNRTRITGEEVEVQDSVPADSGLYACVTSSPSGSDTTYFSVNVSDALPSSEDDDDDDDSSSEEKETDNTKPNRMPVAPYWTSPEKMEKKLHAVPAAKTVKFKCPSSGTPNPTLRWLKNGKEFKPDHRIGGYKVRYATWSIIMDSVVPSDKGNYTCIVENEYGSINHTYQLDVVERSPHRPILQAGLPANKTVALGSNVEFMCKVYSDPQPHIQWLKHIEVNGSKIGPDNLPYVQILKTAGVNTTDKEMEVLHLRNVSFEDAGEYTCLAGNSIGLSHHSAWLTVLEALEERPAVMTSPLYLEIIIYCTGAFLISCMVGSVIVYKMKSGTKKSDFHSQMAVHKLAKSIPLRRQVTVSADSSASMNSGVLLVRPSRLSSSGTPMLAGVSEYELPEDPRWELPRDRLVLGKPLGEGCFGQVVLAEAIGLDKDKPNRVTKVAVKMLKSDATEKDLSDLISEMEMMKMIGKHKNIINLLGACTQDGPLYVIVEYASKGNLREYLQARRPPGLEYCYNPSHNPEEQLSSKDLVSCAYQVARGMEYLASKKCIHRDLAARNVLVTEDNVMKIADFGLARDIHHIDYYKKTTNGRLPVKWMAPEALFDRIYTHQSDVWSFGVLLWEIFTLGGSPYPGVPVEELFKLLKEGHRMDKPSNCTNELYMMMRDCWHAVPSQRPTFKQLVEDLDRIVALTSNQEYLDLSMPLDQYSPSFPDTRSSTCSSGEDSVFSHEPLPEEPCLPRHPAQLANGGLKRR

T-24 = assay: Antiproliferative activity against human T24 cells expressing FGFR after 72 hrs by SRB assay; type: functional, cell-based; details: T-24, 72 h; in short: as §1
[2] = target: T1, Fibroblast growth factor receptor 1; assay: Inhibition of b-FGF-induced FGFR1 phosphorylation in human BxPC3 cells at 10 uM after 12 hrs by Western blot analysis relative to control; type: cell-based; details: BXPC-3
In short: (§2)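 BxPC3 cells plated at 3 × 10^5 per well, serum-starved 24 h, then treated 12 h with compound (1.25, 2.5, 5, 10 μM). Whole-cell lysates run on 10% SDS-PAGE and immunoblotted for phospho-FGFR1 (Tyr653/654), phospho-Erk1/2 (T202/Y204), phospho-Akt and totals, with GAPDH loading control.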
Target sequence in this assay (P11362 22-822 limits assumed): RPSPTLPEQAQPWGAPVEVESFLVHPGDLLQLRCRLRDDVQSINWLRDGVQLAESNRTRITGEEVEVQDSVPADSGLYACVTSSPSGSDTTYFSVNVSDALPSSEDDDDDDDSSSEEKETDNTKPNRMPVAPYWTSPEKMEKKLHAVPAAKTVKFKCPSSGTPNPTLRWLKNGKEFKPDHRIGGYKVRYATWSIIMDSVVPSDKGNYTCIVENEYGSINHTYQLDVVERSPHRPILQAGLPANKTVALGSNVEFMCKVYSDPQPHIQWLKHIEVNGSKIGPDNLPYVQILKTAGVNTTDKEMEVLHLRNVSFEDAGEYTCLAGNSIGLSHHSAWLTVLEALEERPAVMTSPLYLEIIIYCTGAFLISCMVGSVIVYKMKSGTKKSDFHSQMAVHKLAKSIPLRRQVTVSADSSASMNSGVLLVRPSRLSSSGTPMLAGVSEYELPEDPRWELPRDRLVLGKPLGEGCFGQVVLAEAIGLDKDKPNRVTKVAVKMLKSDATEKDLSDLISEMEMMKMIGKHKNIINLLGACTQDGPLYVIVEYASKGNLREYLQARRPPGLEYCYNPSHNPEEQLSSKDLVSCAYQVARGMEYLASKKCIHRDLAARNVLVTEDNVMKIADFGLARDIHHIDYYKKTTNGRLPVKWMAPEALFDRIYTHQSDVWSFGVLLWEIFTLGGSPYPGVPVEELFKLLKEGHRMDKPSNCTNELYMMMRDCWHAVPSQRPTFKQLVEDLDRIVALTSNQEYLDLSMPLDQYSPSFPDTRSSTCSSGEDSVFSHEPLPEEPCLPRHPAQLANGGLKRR

[3] = target: T1, Fibroblast growth factor receptor 1; assay: Inhibition of b-FGF-induced FGFR1 phosphorylation in human BxPC3 cells at 1.25 uM after 12 hrs by Western blot analysis; type: cell-based; details: BXPC-3; in short: as §2
Target sequence in this assay (P11362 22-822 limits assumed): as above

[4] = target: T1, Fibroblast growth factor receptor 1; assay: Inhibition of FGFR1 in human BxPC3 cells assessed as reduction of Akt phosphorylation at 10 uM after 12 hrs by Western blot analysis; type: cell-based; details: BXPC-3; in short: as §2
Target sequence in this assay (P11362 22-822 limits assumed): as above

[5] = target: T1, Fibroblast growth factor receptor 1; assay: Inhibition of b-FGF-induced FGFR1 phosphorylation in human BxPC3 cells after 12 hrs by Western blot analysis; type: cell-based; details: BXPC-3; in short: as §2
Target sequence in this assay (P11362 22-822 limits assumed): as above

[6] = target: T1, Fibroblast growth factor receptor 1; assay: Inhibition of FGFR1 in human BxPC3 cells assessed as reduction of Erk1/2 phosphorylation at 10 uM after 12 hrs by Western blot analysis; type: cell-based; details: BXPC-3; in short: as §2
Target sequence in this assay (P11362 22-822 limits assumed): as above

[7] = target: T1, Fibroblast growth factor receptor 1; assay: Inhibition of FGFR1 in human BxPC3 cells assessed as reduction of Erk1/2 phosphorylation after 12 hrs by Western blot analysis; type: cell-based; details: BXPC-3; in short: as §2
Target sequence in this assay (P11362 22-822 limits assumed): as above

Compound	pIC50 (BXPC-3)	pIC50 [1]	pIC50 (WI-38)	pIC50 (T-24)	also measured
CCOC(=O)C1=C2C(=NC1=O)c1cccc3c(SCCN4CCSC4)ccc2c13	–	< 5.00	–	–	–
CCOC(=O)C1=C2C(=NC1=O)c1cccc3c(SC(C)C)ccc2c13	–	< 5.00	–	–	–
CCOC(=O)C1=C2C(=NC1=O)c1cccc3c(SC4CCOC4C)ccc2c13 (centres undefined)	–	< 5.00	–	–	–
CCCSC(=O)COC(=O)C1=C2C(=NC1=O)c1cccc3c(SCCC)ccc2c13	4.25	< 5.00	< 4.00	4.10	–
C=CCSc1ccc2c3c(cccc13)C1=NC(=O)C(C(=O)OCC(=O)OCC(F)(F)C(F)(F)F)=C12	4.41	6.37	4.34	4.06	–
C=CCSc1ccc2c3c(cccc13)C1=NC(=O)C(C(=O)OCC)=C12	5.60	6.31	5.34	6.15	inhibition [2]: Active; inhibition [3]: Active; inhibition [4]: inactive; inhibition [5]: Dose-dependent effect; inhibition [6]: Active
CCOC(=O)C1=C2C(=NC1=O)c1cccc3c(SC(C)C4(C)CSCO4)ccc2c13 (centres undefined)	–	< 5.00	–	–	–

Now from value to compound, other results behind:

pIC50 (BXPC-3)	pIC50 [1]	Compound	pIC50 (WI-38)	pIC50 (T-24)	also measured
4.60	5.35	N#CC1=C2C(=NC1=O)c1cccc3cccc2c13	4.66	4.88	–
–	< 5.00	N#CC1=C2C(=NC1=O)c1cccc3c(SCCc4cnccn4)ccc2c13	–	–	–
–	5.44	CC(Sc1ccc2c3c(cccc13)C1=NC(=O)C(C#N)=C12)C1(C)CSCO1 (centres undefined)	–	–	–
–	< 5.00	N#CC1=C2C(=NC1=O)c1cccc3c(SCCN4CCSC4)ccc2c13	–	–	–
–	< 5.00	N#CC1=C2C(=NC1=O)c1cccc3c(SCCO)ccc2c13	–	–	–
4.63	7.11	O=C(COC(=O)C1=C2C(=NC1=O)c1cccc3cccc2c13)OCC(F)(F)C(F)(F)F	4.32	4.72	–
5.32	7.72	C=CCOC(=O)C1=C2C(=NC1=O)c1cccc3cccc2c13	4.69	5.41	inhibition [7]: Dose-dependent effect; inhibition [4]: inactive
